Results: ChEMBL document CHEMBL1250525, “Structure-activity relationships in 1,4-benzodioxan-related compounds. 10. Novel α1-adrenoreceptor antagonists related to openphendioxan: synthesis, biological evaluation, and α1d computational study” (Bioorg Med Chem, 2010)

Legend:
[1] = target: T1, 5-hydroxytryptamine receptor 1A (Homo sapiens, UniProt P08908); experiment: Displacement of [3H]8-OH-DPAT from human adrenergic 5HT1A expressed in human HeLa cells; format: cell-based
T1 sequence (P08908 whole entry): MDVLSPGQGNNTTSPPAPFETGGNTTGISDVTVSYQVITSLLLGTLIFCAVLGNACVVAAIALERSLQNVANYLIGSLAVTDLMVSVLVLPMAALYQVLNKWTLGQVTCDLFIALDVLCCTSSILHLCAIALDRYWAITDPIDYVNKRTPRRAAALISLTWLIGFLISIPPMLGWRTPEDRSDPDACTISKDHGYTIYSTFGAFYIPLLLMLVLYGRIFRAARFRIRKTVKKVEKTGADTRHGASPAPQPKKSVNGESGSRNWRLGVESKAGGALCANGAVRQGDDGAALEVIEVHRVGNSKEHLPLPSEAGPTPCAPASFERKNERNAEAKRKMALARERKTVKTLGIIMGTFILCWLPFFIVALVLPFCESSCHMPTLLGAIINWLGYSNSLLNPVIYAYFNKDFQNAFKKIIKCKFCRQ
Procedure, shortened: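 HeLa cells stably carrying human 5-HT1A clone G-21, grown in DMEM with 10% FCS. Membranes in 50 mM Tris–HCl pH 7.4, 2.5 mM MgCl2, 10 µM pargyline, with 0.7–1.4 nM [3H]8-OH-DPAT for 30 min at 30 °C. Nonspecific binding with 10 µM 5-HT. Filtration stop. Ki by Cheng–Prusoff. Mean ± SE of 2–3 experiments in triplicate.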

[2] = target: T2, Alpha-1D adrenergic receptor (Homo sapiens, UniProt P25100); experiment: Displacement of [3H]prazosin from human adrenergic Alpha-1D expressed in CHO cells; format: cell-based
T2 sequence (P25100 whole entry): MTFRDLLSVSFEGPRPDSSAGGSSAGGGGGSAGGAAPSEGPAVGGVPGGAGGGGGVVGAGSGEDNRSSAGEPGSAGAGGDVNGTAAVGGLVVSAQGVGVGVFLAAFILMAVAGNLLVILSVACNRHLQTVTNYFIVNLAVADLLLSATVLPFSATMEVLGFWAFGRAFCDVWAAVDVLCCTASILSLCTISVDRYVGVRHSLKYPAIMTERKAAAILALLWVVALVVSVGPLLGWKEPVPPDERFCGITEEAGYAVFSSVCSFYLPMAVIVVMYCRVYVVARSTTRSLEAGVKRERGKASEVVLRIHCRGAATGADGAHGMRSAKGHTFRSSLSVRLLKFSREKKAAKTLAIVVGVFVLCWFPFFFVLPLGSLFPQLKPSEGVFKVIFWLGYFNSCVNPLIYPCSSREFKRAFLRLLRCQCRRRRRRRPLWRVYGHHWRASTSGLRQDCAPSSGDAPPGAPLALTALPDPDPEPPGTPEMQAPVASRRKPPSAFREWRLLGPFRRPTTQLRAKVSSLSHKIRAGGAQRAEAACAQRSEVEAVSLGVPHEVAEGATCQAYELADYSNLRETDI
Procedure, shortened: (§1)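 Membranes (30 µg protein) from CHO cells stably expressing each cloned human α1 subtype, labelled with [3H]prazosin. Nonspecific binding with 10 µM phentolamine. Stopped with ice-cold Tris–HCl and filtration on 0.2% polyethyleneimine-treated glass-fibre filters. Ki from IC50 by Cheng–Prusoff, nonlinear fitting. Mean ± SE of 2–3 experiments in triplicate.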

[3] = target: T3, Alpha-1B adrenergic receptor (Rattus norvegicus) (UniProt P15823); experiment: Antagonist activity at adrenergic Alpha-1B receptor in Wistar rat spleen assessed as inhibition of […]-indcuced contraction; format: functional, tissue-based
T3 sequence (whole entry): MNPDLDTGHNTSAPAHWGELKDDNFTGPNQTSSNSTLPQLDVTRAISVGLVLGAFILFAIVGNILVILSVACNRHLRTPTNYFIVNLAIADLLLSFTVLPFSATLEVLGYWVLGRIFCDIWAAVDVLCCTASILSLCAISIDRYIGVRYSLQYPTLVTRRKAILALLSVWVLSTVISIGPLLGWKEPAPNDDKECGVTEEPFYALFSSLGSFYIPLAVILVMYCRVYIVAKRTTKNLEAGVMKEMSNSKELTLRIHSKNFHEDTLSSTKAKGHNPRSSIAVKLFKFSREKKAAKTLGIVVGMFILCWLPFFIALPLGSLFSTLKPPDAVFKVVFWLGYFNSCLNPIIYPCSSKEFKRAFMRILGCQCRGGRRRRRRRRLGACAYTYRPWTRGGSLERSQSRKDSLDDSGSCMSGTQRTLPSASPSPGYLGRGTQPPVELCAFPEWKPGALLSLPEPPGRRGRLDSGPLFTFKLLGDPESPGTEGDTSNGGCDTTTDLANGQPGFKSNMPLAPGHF

[4] = target: T4, Alpha-1A adrenergic receptor (Homo sapiens, UniProt P35348); experiment: Displacement of [3H]prazosin from human adrenergic alpha1A expressed in CHO cells; format: cell-based; procedure, shortened: as §1
T4 sequence (P35348 whole entry): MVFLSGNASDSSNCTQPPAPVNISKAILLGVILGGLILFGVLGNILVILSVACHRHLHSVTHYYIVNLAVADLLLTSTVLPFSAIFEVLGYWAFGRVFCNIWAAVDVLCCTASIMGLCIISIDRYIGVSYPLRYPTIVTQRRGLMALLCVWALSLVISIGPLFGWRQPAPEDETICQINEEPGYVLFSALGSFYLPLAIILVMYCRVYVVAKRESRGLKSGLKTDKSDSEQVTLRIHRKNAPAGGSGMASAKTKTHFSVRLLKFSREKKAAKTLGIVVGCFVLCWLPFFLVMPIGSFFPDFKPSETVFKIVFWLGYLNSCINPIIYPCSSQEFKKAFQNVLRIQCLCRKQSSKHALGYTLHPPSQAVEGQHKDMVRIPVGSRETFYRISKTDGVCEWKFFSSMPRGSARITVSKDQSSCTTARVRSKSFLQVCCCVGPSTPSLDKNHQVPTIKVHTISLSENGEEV

[5] = target: T5, Alpha-1B adrenergic receptor (Homo sapiens, UniProt P35368); experiment: Displacement of [3H]prazosin from human adrenergic Alpha-1B expressed in CHO cells; format: cell-based; procedure, shortened: as §1
T5 sequence (P35368 whole entry): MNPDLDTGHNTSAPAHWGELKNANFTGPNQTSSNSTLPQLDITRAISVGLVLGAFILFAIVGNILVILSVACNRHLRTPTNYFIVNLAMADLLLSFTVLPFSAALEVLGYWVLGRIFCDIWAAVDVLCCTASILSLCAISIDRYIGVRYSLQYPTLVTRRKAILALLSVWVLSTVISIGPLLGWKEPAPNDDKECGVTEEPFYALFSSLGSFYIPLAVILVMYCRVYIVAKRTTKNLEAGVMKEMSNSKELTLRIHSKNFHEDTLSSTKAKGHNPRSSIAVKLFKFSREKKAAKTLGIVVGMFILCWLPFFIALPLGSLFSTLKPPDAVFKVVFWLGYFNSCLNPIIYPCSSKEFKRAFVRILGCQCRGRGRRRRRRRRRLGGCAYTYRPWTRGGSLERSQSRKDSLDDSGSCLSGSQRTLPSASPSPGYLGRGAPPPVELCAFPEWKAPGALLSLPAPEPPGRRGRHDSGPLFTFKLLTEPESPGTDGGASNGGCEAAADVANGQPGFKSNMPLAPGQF

[6] = target: T6, Alpha-1A adrenergic receptor (Rattus norvegicus) (UniProt P43140); experiment: Antagonist activity at adrenergic alpha1A receptor in Wistar rat vas deference assessed as inhibition of (-)-noradrenaline-indcuced contraction; format: functional
T6 sequence (whole entry): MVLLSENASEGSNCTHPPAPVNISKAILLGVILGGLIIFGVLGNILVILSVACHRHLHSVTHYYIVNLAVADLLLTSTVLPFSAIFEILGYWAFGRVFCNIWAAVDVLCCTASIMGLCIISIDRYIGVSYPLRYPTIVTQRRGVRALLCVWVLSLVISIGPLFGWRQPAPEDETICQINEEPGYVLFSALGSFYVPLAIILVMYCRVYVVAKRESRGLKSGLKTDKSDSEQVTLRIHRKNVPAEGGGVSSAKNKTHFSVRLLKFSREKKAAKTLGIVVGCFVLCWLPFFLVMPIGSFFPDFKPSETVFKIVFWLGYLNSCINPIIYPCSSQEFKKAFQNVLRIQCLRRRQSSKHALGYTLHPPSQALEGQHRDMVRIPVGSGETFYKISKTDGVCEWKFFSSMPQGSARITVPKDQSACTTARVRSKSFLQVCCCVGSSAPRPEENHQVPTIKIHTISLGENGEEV
Procedure, shortened: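 Tissue in Tyrode with 0.1 µM cocaine, equilibrated 60 min with washes every 15 min, primed twice with 10 µM noradrenaline. A noradrenaline curve gave the basal response. Antagonist 30 min, then 30 min washing, then a new agonist curve.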

[7] = target: T7, Alpha-1D adrenergic receptor (Rattus norvegicus) (UniProt P23944); experiment: Antagonist activity at adrenergic Alpha-1D receptor in Wistar rat thoracic aorta assessed as inhibition of (-)-noradrenaline-indcuced contraction; format: functional, tissue-based
T7 sequence (whole entry): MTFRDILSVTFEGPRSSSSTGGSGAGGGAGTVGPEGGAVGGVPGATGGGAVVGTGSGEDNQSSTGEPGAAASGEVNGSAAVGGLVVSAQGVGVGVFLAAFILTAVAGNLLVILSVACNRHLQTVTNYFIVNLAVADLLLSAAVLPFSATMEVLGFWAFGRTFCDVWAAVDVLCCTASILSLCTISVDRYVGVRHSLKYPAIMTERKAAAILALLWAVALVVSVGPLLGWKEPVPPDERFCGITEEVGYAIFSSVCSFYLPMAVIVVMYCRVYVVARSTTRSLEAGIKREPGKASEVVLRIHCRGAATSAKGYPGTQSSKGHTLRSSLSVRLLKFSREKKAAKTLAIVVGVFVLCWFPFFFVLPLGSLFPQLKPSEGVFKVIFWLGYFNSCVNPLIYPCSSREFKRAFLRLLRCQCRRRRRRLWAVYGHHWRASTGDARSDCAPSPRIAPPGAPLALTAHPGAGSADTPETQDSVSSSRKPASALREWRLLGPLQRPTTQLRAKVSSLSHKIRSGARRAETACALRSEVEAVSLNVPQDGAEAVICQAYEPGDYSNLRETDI

Row | Ki [1] | Ki [2] | pKb [3] | Ki [4] | Ki [5] | pKb [6] | pKb [7] | Compound
1 | 15.8 nM | 0.178 nM | 8.57 | 3.16 nM | 0.501 nM | 8.74 | 9.47 | COc1cccc(OC)c1SCCNCCOc1ccccc1OCc1ccccc1
2 | 3.16 nM | 2.75 nM | 7.65 | 20 nM | 15.8 nM | 7.95 | 7.49 | COc1cccc(OC)c1[S+]([O-])CCNCCOc1ccccc1OCc1ccccc1 (configuration not stated)
3 | 7.94 nM | 17.8 nM | 7.74 | 10 nM | 100 nM | 7.65 | 7.32 | c1ccc(COc2ccccc2OCCNCCOc2ccccc2)cc1
4 | 3.98 nM | 0.912 nM | 7.91 | 2.51 nM | 5.01 nM | 8.35 | 8.36 | COc1cccc(C)c1OCCNCCOc1ccccc1OCc1ccccc1
5 |  |  | 8.16 |  |  | 9.51 | 8.8 | COc1cccc(OC)c1OCCNCC1COc2ccccc2O1 (configuration not stated)
6 | 31.6 nM | 0.741 nM | 7.84 | 2.51 nM | 7.94 nM | 8.16 | 8.74 | COc1cccc(Cl)c1OCCNCCOc1ccccc1OCc1ccccc1
7 |  |  | 8.3 |  |  | 8.39 | 9.37 | COc1cccc(OC)c1OCCNCCOc1ccccc1OCc1ccccc1
8 | 5.01 nM | 3.72 nM | 7.94 | 2 nM | 12.6 nM | 8.03 | 8.35 | CCOc1ccccc1OCCNCCOc1ccccc1OCc1ccccc1
9 | 31.6 nM | 0.389 nM | 8.57 | 3.16 nM | 0.794 nM | 7.92 | 8.03 | CCOc1cccc(OCC)c1OCCNCCOc1ccccc1OCc1ccccc1
10 | 12.6 nM | 15.1 nM | 7.02 | 5.01 nM | 100 nM | 7.44 | 7.44 | Oc1cccc(O)c1OCCNCCOc1ccccc1OCc1ccccc1
11 | 2.51 nM | 1.2 nM | 7.34 | 9.77 nM | 6.92 nM | 7.8 | 8.12 | COc1cccc(OC)c1CCCNCCOc1ccccc1OCc1ccccc1
12 | 15.8 nM | 0.513 nM | 8.19 | 1.12 nM | 5.01 nM | 8.41 | 8.92 | COc1cccc([N+](=O)[O-])c1OCCNCCOc1ccccc1OCc1ccccc1
13 | 31.6 nM | 7.08 nM | 7.75 | 6.31 nM | 79.4 nM | 6.57 | 8.02 | Clc1cccc(Cl)c1OCCNCCOc1ccccc1OCc1ccccc1
14 | 15.8 nM | 14.1 nM | 7.78 | 7.94 nM | 100 nM | 7.33 | 7.59 | Cc1cccc(C)c1OCCNCCOc1ccccc1OCc1ccccc1
15 | 2.51 nM | 3.98 nM | 7.89 | 3.16 nM | 20 nM | 7.95 | 8.08 | COc1ccccc1OCCNCCOc1ccccc1OCc1ccccc1
